Assay results reported in ChEMBL document CHEMBL4052644, “Synthesis of novel benzylidene analogues of betulinic acid as potent cytotoxic agents” (Eur J Med Chem, 2017).

How the values were obtained:
A549 [1] = assay: Growth inhibition of human A549 cells at 10 uM after 48 hrs by SRB assay relative to control; type: functional; conditions: A549, 48 h, read-out: GI
How it was run: (§1)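 Primary SRB screen of every compound at a single concentration of 10 µM. Growth inhibition is expressed relative to control.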

MCF7 [2] = assay: Cytotoxicity against human MCF7 cells assessed as reduction in cell viability after 48 hrs by SRB assay; type: functional, cell-based; conditions: MCF7, 48 h
How it was run: (§2)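 SRB assay. Compounds active at 10 µM in the primary screen were retested at 1, 2.5 and 5 µM, and IC50 was calculated from these concentrations. The normal breast epithelial line fR2 was tested alongside the cancer lines.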

MIA PaCa-2 [3] = assay: Growth inhibition of human MIAPaCa2 at 10 uM after 48 hrs by SRB assay relative to control; type: functional; conditions: MIA PaCa-2, 48 h, read-out: GI; how it was run: as §1
PC-3 [4] = assay: Growth inhibition of human PC3 cells at 10 uM after 48 hrs by SRB assay relative to control; type: functional; conditions: PC-3, 48 h, read-out: GI; how it was run: as §1
HCT-116 [5] = assay: Growth inhibition of human HCT116 cells at 10 uM after 48 hrs by SRB assay relative to control; type: functional; conditions: HCT-116, 48 h, read-out: GI; how it was run: as §1
[6] = Cytotoxicity against human FR2 cells assessed as reduction in cell viability after 48 hrs by SRB assay; type: cell-based; conditions: FR2, 48 h; how it was run: as §2
HCT-116 [7] = assay: Cytotoxicity against human HCT116 cells assessed as reduction in cell viability after 48 hrs by SRB assay; type: functional, cell-based; conditions: HCT-116, 48 h; how it was run: as §2
A549 [8] = assay: Cytotoxicity against human A549 cells assessed as reduction in cell viability after 48 hrs by SRB assay; type: functional, cell-based; conditions: A549, 48 h; how it was run: as §2
MIA PaCa-2 [9] = assay: Cytotoxicity against human MIAPaCa2 cells assessed as reduction in cell viability after 48 hrs by SRB assay; type: functional, cell-based; conditions: MIA PaCa-2, 48 h; how it was run: as §2
[10] = Selectivity index, ratio of IC50 for human FR2 cells to IC50 for human HCT116 cells; type: functional
How it was run: (§3)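 Selectivity index is the IC50 in normal breast epithelial fR2 cells divided by the IC50 in each cancer line. All IC50 values come from the SRB assay.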

MCF7 [11] = assay: Growth inhibition of human MCF7 cells at 10 uM after 48 hrs by SRB assay relative to control; type: functional; conditions: MCF7, 48 h, read-out: GI; how it was run: as §1
PC-3 [12] = assay: Cytotoxicity against human PC3 cells assessed as reduction in cell viability after 48 hrs by SRB assay; type: functional, cell-based; conditions: PC-3, 48 h; how it was run: as §2
[13] = Selectivity index, ratio of IC50 for human FR2 cells to IC50 for human A549 cells; type: functional; how it was run: as §3
[14] = Selectivity index, ratio of IC50 for human FR2 cells to IC50 for human MCF7 cells; type: functional; how it was run: as §3

SMILES: C=C(C)[C@@H]1CC[C@]2(C(=O)O)CC[C@]3(C)[C@H](CC[C@@H]4[C@@]5(C)C/C(=C\c6c(Cl)cccc6Cl)C(=O)C(C)(C)[C@@H]5CC[C@]43C)[C@@H]12
- inhibition of growth at 10 µM (A549 [1]): 62%
- IC50 (MCF7 [2]): 9.07 µM
- inhibition of growth at 10 µM (MIA PaCa-2 [3]): 15%
- inhibition of growth at 10 µM (PC-3 [4]): 25%
- inhibition of growth at 10 µM (HCT-116 [5]): 33%
- IC50 [6]: 18.2 µM
- IC50 (HCT-116 [7]): > 10 µM
- IC50 (A549 [8]): 7.7 µM
- IC50 (MIA PaCa-2 [9]): > 10 µM
- Ratio IC50 [10]: <2.003
- inhibition of growth at 10 µM (MCF7 [11]): 54%
- IC50 (PC-3 [12]): > 10 µM
- Ratio IC50 [13]: 2.359

SMILES: C=C(C)[C@@H]1CC[C@]2(C(=O)O)CC[C@]3(C)[C@H](CC[C@@H]4[C@@]5(C)C/C(=C\c6ccsc6)[C@H](O)C(C)(C)[C@@H]5CC[C@]43C)[C@@H]12
- inhibition of growth at 10 µM (A549 [1]): 72%
- IC50 (MCF7 [2]): 1.71 µM
- inhibition of growth at 10 µM (MIA PaCa-2 [3]): 70%
- inhibition of growth at 10 µM (PC-3 [4]): 35%
- inhibition of growth at 10 µM (HCT-116 [5]): 62%
- IC50 [6]: 11.1 µM
- IC50 (HCT-116 [7]): > 10 µM
- IC50 (A549 [8]): > 10 µM
- IC50 (MIA PaCa-2 [9]): > 10 µM
- inhibition of growth at 10 µM (MCF7 [11]): 79%
- IC50 (PC-3 [12]): > 10 µM
- Ratio IC50 [14]: 6.461

SMILES: C=C(C)[C@@H]1CC[C@]2(C(=O)O)CC[C@]3(C)[C@H](CC[C@@H]4[C@@]5(C)C/C(=C\c6ccc(Br)o6)[C@H](O)C(C)(C)[C@@H]5CC[C@]43C)[C@@H]12
- inhibition of growth at 10 µM (A549 [1]): 0%
- inhibition of growth at 10 µM (MIA PaCa-2 [3]): 34%
- inhibition of growth at 10 µM (PC-3 [4]): 8%
- inhibition of growth at 10 µM (HCT-116 [5]): 25%
- inhibition of growth at 10 µM (MCF7 [11]): 22%

SMILES: C=C(C)[C@@H]1CC[C@]2(C(=O)O)CC[C@]3(C)[C@H](CC[C@@H]4[C@@]5(C)C/C(=C\c6c(Cl)cccc6Cl)[C@H](O)C(C)(C)[C@@H]5CC[C@]43C)[C@@H]12
- inhibition of growth at 10 µM (A549 [1]): 40%
- IC50 (MCF7 [2]): > 10 µM
- inhibition of growth at 10 µM (MIA PaCa-2 [3]): 38%
- inhibition of growth at 10 µM (PC-3 [4]): 38%
- inhibition of growth at 10 µM (HCT-116 [5]): 40%
- IC50 [6]: 13.3 µM
- IC50 (HCT-116 [7]): > 10 µM
- IC50 (A549 [8]): > 10 µM
- IC50 (MIA PaCa-2 [9]): > 10 µM
- inhibition of growth at 10 µM (MCF7 [11]): 56%
- IC50 (PC-3 [12]): > 10 µM

SMILES: C=C(C)[C@@H]1CC[C@]2(C(=O)O)CC[C@]3(C)[C@H](CC[C@@H]4[C@@]5(C)CCC(=O)C(C)(C)[C@@H]5CC[C@]43C)[C@@H]12 [BETUNOLIC ACID]
- inhibition of growth at 10 µM (A549 [1]): 62%
- IC50 (MCF7 [2]): > 10 µM
- inhibition of growth at 10 µM (MIA PaCa-2 [3]): 36%
- inhibition of growth at 10 µM (PC-3 [4]): 43%
- inhibition of growth at 10 µM (HCT-116 [5]): 49%
- IC50 [6]: 16.2 µM
- IC50 (HCT-116 [7]): > 10 µM
- IC50 (A549 [8]): 5.7 µM
- IC50 (MIA PaCa-2 [9]): > 10 µM
- inhibition of growth at 10 µM (MCF7 [11]): 43%
- IC50 (PC-3 [12]): > 10 µM
- Ratio IC50 [13]: 2.838

SMILES: C=C(C)[C@@H]1CC[C@]2(C(=O)O)CC[C@]3(C)[C@H](CC[C@@H]4[C@@]5(C)C/C(=C/C=C/c6ccccc6)[C@H](O)C(C)(C)[C@@H]5CC[C@]43C)[C@@H]12
- inhibition of growth at 10 µM (A549 [1]): 26%
- inhibition of growth at 10 µM (MIA PaCa-2 [3]): 49%
- inhibition of growth at 10 µM (PC-3 [4]): 30%
- inhibition of growth at 10 µM (HCT-116 [5]): 40%
- inhibition of growth at 10 µM (MCF7 [11]): 49%

SMILES: C=C(C)[C@@H]1CC[C@]2(C(=O)O)CC[C@]3(C)[C@H](CC[C@@H]4[C@@]5(C)CC[C@H](O)C(C)(C)[C@@H]5CC[C@]43C)[C@@H]12 [BETULINIC ACID]
- inhibition of growth at 10 µM (A549 [1]): 40%
- IC50 (MCF7 [2]): > 10 µM
- inhibition of growth at 10 µM (MIA PaCa-2 [3]): 26%
- inhibition of growth at 10 µM (PC-3 [4]): 49%
- inhibition of growth at 10 µM (HCT-116 [5]): 42%
- IC50 [6]: 30.1 µM
- IC50 (HCT-116 [7]): > 10 µM
- IC50 (A549 [8]): > 10 µM
- IC50 (MIA PaCa-2 [9]): > 10 µM
- inhibition of growth at 10 µM (MCF7 [11]): 28%
- IC50 (PC-3 [12]): > 10 µM
